High-throughput results (PubChem BioAssay)
The list is not random: actives were taken first. Their share in the collection is about 1.1%.
hK5 inh – inhibitors of human kallikrein 5; Q9Y337; recombinant hK5, fluorogenic AMC substrate cleavage; inhibition, % at 5 µM; 210,000 tested, 0.59% active;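 active = inhibition of 40% or more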;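 also: 0% = enzyme controls without compound and 100% = no-enzyme blanks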
FXIa inh – factor XIa (human) inhibition; P03951; purified FXIa, Boc-Glu-Ala-Arg-AMC fluorogenic substrate; inhibition, % at 5 µM; 220,000 tested, 0.14% active;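 active = inhibition of at least 40%; inactive = inhibition below 40%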;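 also: fluorescence of freed AMC excited at 355 nm; 0% = enzyme without compound and 100% = no enzyme blank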
thrombin 1536 – inhibitors of human thrombin | inhibition, % at 5 µM | alpha-thrombin, Boc-VPR-AMC fluorogenic substrate cleavage | 220,000 tested, 0.26% active | P00734;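 active = inhibition at or above 40%; inactive = inhibition below 40%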;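 also: 0% = enzyme with no compound and 100% = wells without enzyme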
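Material: human alpha-thrombin enzyme / Medium: pH 7.5 Tris (50 mM) with NaCl 150 mM, Tween 20 0.05% / Compound: single-point dosing at 5 µM, 0.2% DMSO / Incubation: enzyme reaction carried out at room temperature / Detection: AMC fluorescence, 355/460 nm / Read-out basis: percent inhibition scaled between no-compound controls and no-enzyme blanks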
Furin inh – blocks human furin protease activity; P09958; purified furin, fluorogenic substrate cleavage; inhibition, % at 20 µM or 30 µM; 220,000 tested, 0.061% active; in the data active = inhibition above about 25%
FXIIa inh – factor XIIa (human) inhibition. purified FXIIa, Boc-QGR-AMC fluorogenic substrate, 2 h. P00748. inhibition, % at 5 µM. AID 800. 220,000 tested, 0.3% active; in the data active = inhibition above about 40%;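 also: 0% = enzyme with no compound and 100% = blank without enzyme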
Target sequence (P00748 20-372 limits assumed): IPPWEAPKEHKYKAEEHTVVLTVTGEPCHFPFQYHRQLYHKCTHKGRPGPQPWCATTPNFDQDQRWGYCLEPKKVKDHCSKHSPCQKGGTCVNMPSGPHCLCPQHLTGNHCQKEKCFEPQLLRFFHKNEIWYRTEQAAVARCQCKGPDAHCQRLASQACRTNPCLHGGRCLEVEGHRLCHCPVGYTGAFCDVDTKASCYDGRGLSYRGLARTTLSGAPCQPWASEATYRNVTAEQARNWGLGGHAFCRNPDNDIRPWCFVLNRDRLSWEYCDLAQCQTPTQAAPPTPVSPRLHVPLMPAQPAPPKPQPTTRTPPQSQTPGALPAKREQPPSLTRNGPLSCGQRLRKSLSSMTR
Target sequence (P00748 373-615 limits assumed): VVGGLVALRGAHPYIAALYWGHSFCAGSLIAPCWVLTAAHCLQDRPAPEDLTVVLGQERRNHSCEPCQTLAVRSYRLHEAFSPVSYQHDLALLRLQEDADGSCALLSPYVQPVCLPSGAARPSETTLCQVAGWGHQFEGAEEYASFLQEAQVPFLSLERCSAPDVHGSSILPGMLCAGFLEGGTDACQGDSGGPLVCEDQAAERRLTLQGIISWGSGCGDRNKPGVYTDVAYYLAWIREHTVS
Numbers without * were called inactive; / = not tested or not shown.

SMILES | hK5 inh | FXIa inh | thrombin 1536 | Furin inh | FXIIa inh
Nc1nc(SCC(=O)Nc2ccc(OCc3ccccc3)cc2)n[nH]1 | 44* | 23 | -2 | -5 | 39
CN(C)S(=O)(=O)c1ccc(NC(=O)COc2ncnc3sccc23)cc1 | -3 | -7 | -9 | -24 | 8
Cc1ccc(S(=O)(=O)NC(CC(=O)NCc2ccco2)c2ccco2)cc1 (stereo unspecified) | -30 | -13 | 7 | -13 | -2
COC(=O)CSc1nnc(-c2sc3cc(OC)ccc3c2Cl)n1C | 3 | 23 | 0 | -19 | 48*
CC(=O)N(CCS(=O)(=O)c1ccc(Cl)cc1)Cc1cccs1 | 3 | -5 | -6 | -13 | 6
COc1ccc(C(C(=O)Nc2ccc(C(C)C)cc2)N(C)C(=O)c2ccc(=O)[nH]c2)cc1 (stereo unspecified) | -9 | -3 | -11 | -15 | 9
COc1cc(C(=O)NCCC(=O)NC2CCCCCCC2)cc(OC)c1OC | -13 | 1 | 2 | -19 | 2
CCOC(=O)N1CCC(NCc2c(C(=O)N(C)Cc3ccccc3)nc3ccccn23)CC1 | / | 2 | 0 | -13 | 8
CCC1(C)Cc2c(sc3nnn(Cc4ccccc4Cl)c(=O)c23)CO1 (stereo unspecified) | 4 | 3 | 2 | 0 | -2
CCOC(=O)CSC1=C(C#N)C(c2ccc(Cl)cc2)CC(=O)N1 (stereo unspecified) | 45* | 6 | 14 | -22 | 34
CN(C)S(=O)(=O)N1CCN(c2cccc(Cl)c2)CC1 | 83* | -8 | 25 | -14 | 15
Cc1ccc(S(=O)(=O)NC(CC(C)C)C(=O)NCc2ccco2)cc1 (stereo unspecified) | 45* | 3 | 6 | -18 | 6
CC[C@@H](C)C(NC(=O)OC(C)(C)C)c1cn([C@@H](CCC(=O)OC(C)(C)C)C(=O)N2CCN(C(=O)OC(C)(C)C)CC2)nn1 (stereo partly specified) | 0 | -1 | 0 | -30 | 7
Cc1ccc(CSCC(=O)NCc2cccs2)cc1 | -3 | -9 | -4 | -15 | 3
CSc1nc(-c2ccccc2)nc(NC(C)=O)c1C(C)=O | 1 | -2 | -2 | -29 | 6
COc1ccc(-c2ccc(-c3noc(-c4cccc(OC)c4)n3)c(OC)n2)cc1 | 60* | -6 | -1 | -50 | -10
Cc1ccc(S(=O)(=O)n2nc(-c3cccnc3)nc2N)cc1 | -12 | 8 | 4 | -17 | 18
COc1ccc(CN(C)Cc2nc3scc(-c4ccccc4)c3c(=O)[nH]2)cc1OC | -19 | 1 | -8 | -8 | 5
NS(=O)(=O)c1ccc(CCNC(=O)Cc2ccccc2[N+](=O)[O-])cc1 | 21 | 59* | 52* | -4 | 59*
O=C(Nc1nc(-c2cccs2)cs1)c1ccco1 | 0 | 6 | 62* | -15 | 8
Cc1nnc(-c2ccc(Oc3ccc(Br)cc3)c([N+](=O)[O-])c2)o1 | -16 | 6 | -3 | -18 | 8
COc1ccc(S(=O)(=O)CCc2nnc(NC(=O)c3cccs3)s2)cc1 | 1 | 0 | 77* | -15 | 22
COC(=O)c1nc(NC(=O)c2ccccc2Cl)n[nH]1 | 48* | 7 | / | -17 | 82*
O=C(NNc1ccc(Cl)cc1)c1sccc1Cl | -6 | -5 | 1 | -14 | 6
Cc1cc(NC(=O)CSc2nc3ccccc3c(=O)n2-c2ccccc2)no1 | 43* | 2 | 2 | -22 | 16
SMILES | hK5 inh | FXIa inh | thrombin 1536 | Furin inh | FXIIa inh
c1ccc(-n2nnnc2CN2CCOCC2)cc1 | -1 | 8 | 0 | -18 | 14
COc1ccc2c(c1)-c1nc(NC(=O)c3cccs3)sc1CC2 | -14 | 49* | 4 | -5 | 22
O=C(Cn1nnc(-c2ccncc2)n1)NCCc1ccccc1 | 48* | -2 | 10 | -21 | 9
CN(C)S(=O)(=O)N1CCc2ccccc2C1 | 2 | 1 | -21 | -4 | -3
O=C(Cn1nnc(-c2cccc(C(F)(F)F)c2)n1)N1CCOCC1 | 51* | 23 | 33 | -19 | 17
COC(=O)c1ccn(Cc2ccccc2Cl)n1 | / | -1 | -2 | -13 | 6
Cc1ccc2nc(NC(=O)CSCC(=O)OCC(=O)c3ccccc3)sc2c1 | -11 | 10 | 93* | -27 | 10
O=C(Nc1ccc(F)cc1)c1ccccc1F | 0 | 0 | -1 | -10 | 11
COc1cccc(C2CC(c3ccc(F)cc3)Nc3nc(N)nn32)c1 (stereo unspecified) | 53* | 14 | 19 | -8 | 12
CCOC(=O)C1(C)C=C(Nc2cccc(OC)c2)C(=O)N1c1ccccc1 (stereo unspecified) | 44* | 22 | 28 | -18 | 21
COc1ccc(Nc2nc(OC)nc(N3CCOCC3)n2)cc1 | -1 | -5 | -3 | -1 | 4
CCOC(=O)c1cnc2c(ccc3ccccc32)c1NCCO | -12 | -4 | -1 | -5 | 4
Cc1cc(O)c2c(c1)C(=O)c1cccc(O)c1C2=O | -6 | -3 | -2 | -12 | 0
O=C1c2ccccc2C(Nc2ccc3c(c2)OCCO3)N1c1ccc(Cl)cn1 (stereo unspecified) | 0 | -11 | -6 | -17 | 3
NC(=O)C1(N2CCCCC2)CCN(Cc2ccc(F)cc2)CC1 | 49* | 0 | 23 | -16 | 11
CC(=O)Nc1cccc(-c2nc3ccccc3c(=O)o2)c1 | 26 | 9 | 8 | -15 | 10
COc1ccc(S(=O)(=O)NCC(=O)Nc2cccc(C)c2C)cc1OC | -8 | -5 | -4 | -13 | 3
Nc1nc(CSC(=S)N2CCCCC2)nc(Nc2ccccc2)n1 | 67* | -7 | -24 | -17 | 2
Cc1ccc(NC(=S)N2CCCC(CO)C2)c(C)c1 (stereo unspecified) | -32 | 1 | 0 | -36 | 9
O=C1CCC(=O)N1CC(=O)N(c1ccccc1)c1ccccc1 | 7 | 6 | 8 | 4 | 11
CC(=O)N1c2ccccc2N2C(c3c(C)c(C)cc(C)c3C)=NON12 | -4 | 0 | 47* | -13 | 6
CC(C)(C)c1ccc(OCc2nc(-c3ccccn3)no2)c(Br)c1 | 44* | 15 | 19 | -12 | 32
COc1ccc2ncc(OC(C)=O)cc2c1 | -21 | 8 | 40* | -18 | 15
Nc1nnc(SCC(=O)c2ccc3ccccc3c2)s1 | -5 | -1 | -3 | -12 | -6
O=C1NC2(CCCCC2)NN1c1ccccc1 | -17 | -13 | 48* | -6 | 0
COc1ccc(Cn2nnnc2C(c2cc(OC)ccc2OC)N2CCC(C(N)=O)CC2)cc1 (stereo unspecified) | 70* | 15 | 37 | -4 | 23
COCCNc1nnc(SCC(=O)c2c[nH]c3ccccc23)s1 | 39 | 8 | 101* | -3 | 25
